ChEMBL document CHEMBL1156609, “9-N-Substituted berberine derivatives: stabilization of G-quadruplex DNA and down-regulation of oncogene c-myc” (Bioorg Med Chem, 2008)
Active and inactive are the calls of the source. The rule behind the calls is not given here.

Columns and labels:
[1] = organism: Homo sapiens; assay: Binding affinity to duplex F10T DNA assessed as change melting temperature at 2.0 uM by FRET melting assay
[2] = test system: NCI; assay: Cytotoxicity against human NCI cells by MTT assay; type: functional, cell-based
Outline: (§1)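 MTT cytotoxicity assay against tumour cells; IC50 taken as mean of three independent assays.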

[3] = Cytotoxicity against human GLC cells by MTT assay; type: functional, cell-based; outline: as §1
[4] = Inhibition of human c-myc G-quadruplex Pu27 DNA amplification at 5.0 uM by PCR-stop assay
Outline: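 PCR-stop: Pu27 template with complementary oligomer in 1× PCR buffer, 0.16 mM dNTP, 2.5 U Taq, compound at 1.0, 2.5, 4.0 or 5.0 μM; 94 °C 3 min, then 30 cycles of 94/58/72 °C for 30 s each; products on 15% native PAGE in TBE, silver stained.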

[5] = organism: Homo sapiens; assay: Binding affinity to human c-myc G-quadruplex Pu18 DNA assessed as change melting temperature at 2.0 uM by FRET melting assay
Outline: (§2)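 FRET melting of dual-labelled Pu18 (5'-FAM/3'-TAMRA), 0.2 μM, in 10 mM Tris–HCl pH 7.2 with 0.2 mM KCl, compound 2.0 μM; fluorescence recorded on a real-time PCR instrument; Tm read from melting curves, ΔTm relative to no-compound control.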

[6] = organism: Homo sapiens; assay: Binding affinity to human c-myc G-quadruplex Pu18 DNA assessed as melting temperature at 2.0 uM by FRET melting assay; outline: as §2
[7] = Binding affinity to duplex F10T DNA assessed as melting temperature at 2.0 uM by FRET melting assay
[8] = organism: Homo sapiens; assay: Induction of G-quadruplex formation in human c-myc Pu27 DNA at 10 uM […] by gel electrophoresis
[9] = test system: HL-60; assay: Inhibition of human c-myc gene transcription in HL60 cells at 0.7-1.7 uM after 4 days by RT-PCR; type: functional, cell-based
[10] = test system: HL-60; assay: Antiproliferative activity against human HL60 cells assessed as cell count and viability at 5 to 10 uM; type: functional, cell-based
Outline: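 HL60 cells (RPMI-1640, 10% FBS, penicillin/streptomycin, 37 °C, 5% CO2), about 5000 per well, given freshly dissolved compound at 0–10 μM for 4 days, re-dosed at day 5 for a further 4 days; cell count and viability by trypan blue exclusion daily from day 1 to day 8.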

ΔTm [1] [°C] | IC50 [4] [µM] | ΔTm [5] [°C] | Tm [6] [°C] | Tm [7] [°C] | Activity [8] | SMILES | IC50 [2] [µM] | IC50 [3] [µM] | Activity [9] | Activity [10]
0 | 4 | 20 | 74 | 58 |  | COc1ccc2cc3[n+](cc2c1NCCN1CCCCC1)CCc1cc2c(cc1-3)OCO2 | 22 | 38 |  | 
0 | 5.5 | 12 | 66 | 58 |  | COc1ccc2cc3[n+](cc2c1NCCO)CCc1cc2c(cc1-3)OCO2 | 35 | 51 |  | 
2 | 2.3 | 25 | 78 | 60 |  | COc1ccc2cc3[n+](cc2c1NCCCN1CCCC1)CCc1cc2c(cc1-3)OCO2 | 22 | 32 |  | 
0 | 4.8 | 17 | 71 | 58 |  | COc1ccc2cc3[n+](cc2c1NCCCN1CCOCC1)CCc1cc2c(cc1-3)OCO2 | 85 | 102 |  | 
1 | 3.6 | 20 | 74 | 59 |  | COc1ccc2cc3[n+](cc2c1NCCc1ccccc1)CCc1cc2c(cc1-3)OCO2 | 2 | 18 |  | 
1 | 7.1 | 18 | 72 | 59 |  | COc1ccc2cc3[n+](cc2c1NCCN1CCOCC1)CCc1cc2c(cc1-3)OCO2 | 50 | 50 |  | 
1 | 3.2 | 24 | 78 | 59 |  | COc1ccc2cc3[n+](cc2c1NCCCN1CCCCC1)CCc1cc2c(cc1-3)OCO2 | 38 | 69 |  | 
2 |  | 1 | 55 |  |  | COc1ccc2cc3[n+](cc2c1OC)CCc1cc2c(cc1-3)OCO2 |  |  |  | 
2 | 2 | 29 | 83 | 60 | Active | COc1ccc2cc3[n+](cc2c1NCCCCCCN)CCc1cc2c(cc1-3)OCO2 | 4 | 9 | Active | Active
0 | 3.9 | 19 | 73 | 58 |  | COc1ccc2cc3[n+](cc2c1NCCN(C)C)CCc1cc2c(cc1-3)OCO2 | 36 | 56 |  | 
1 | 3.3 | 20 | 74 | 59 |  | COc1ccc2cc3[n+](cc2c1NCCCN(C)C)CCc1cc2c(cc1-3)OCO2 | 29 | 64 |  | 
